Laboratory results: ChEMBL document CHEMBL4368909, “Identification of Dihydrofuro[3,4- d]pyrimidine Derivatives as Novel HIV-1 Non-Nucleoside Reverse Transcriptase Inhibitors with Promising Antiviral Activities and Desirable Physicochemical Properties” (J Med Chem, 2019)

How the values were obtained:
[1] = Selectivity ratio of CC50 for human TZM-bl cells to EC50 for HIV1 NL4-3 infected in human TZM-bl cells; type: toxicity, cell-based; details: read-out: Ratio CC50/EC50
In short: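 The selectivity index is CC50/EC50 in TZM-bl cells against NL4-3. […] The highest concentration tested was 125 ng/mL.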

[2] = tested on: Human immunodeficiency virus 1; test: Antiviral activity against HIV1 NL4-3 infected in human TZM-bl cells after 2 days by luciferase-bright glo assay; type: functional, organism-based; details: Human immunodeficiency virus 1, NL4-3, TZM-bl, 48 h
TZM = test: Cytotoxicity against human TZM-bl cells after 4 days by XTT assay; type: cell-based; details: 96 h
MT4 = test: Cytotoxicity against human MT4 cells after 5 days by MTT assay; type: cell-based; details: mt4, 120 h
[3] = Selectivity ratio of CC50 for human MT4 cells to EC50 for HIV1 RES056 infected in human MT4 cells; type: toxicity, cell-based; details: read-out: Ratio CC50/EC50
[4] = tested on: Human immunodeficiency virus 2; test: Antiviral activity against HIV2 ROD infected in human MT4 cells assessed as reduction in virus-induced cytopathic effect after 5 days by MTT assay; details: Human immunodeficiency virus 2, ISOLATE ROD, MT4, 120 h
[5] = target: Human immunodeficiency virus type 1 reverse transcriptase (Human immunodeficiency virus 1, UniProt Q72547); test: Inhibition of recombinant HIV1 reverse transcriptase using (DIG)-dUTP and biotin-labeled dNTPs as substrate after 1 hr by ELISA
[6] = tested on: Human immunodeficiency virus 1; test: Antiviral activity against HIV1 RES056 infected in human MT4 cells assessed as reduction in virus-induced cytopathic effect after 5 days by MTT assay; type: functional, organism-based; details: Human immunodeficiency virus 1, RES056, MT4, 120 h
[7] = Selectivity ratio of CC50 for human MT4 cells to EC50 for HIV1 3B infected in human MT4 cells; type: toxicity, cell-based; details: read-out: Ratio CC50/EC50
[8] = tested on: Human immunodeficiency virus 1; test: Antiviral activity against wild type HIV1 3B infected in human MT4 cells assessed as reduction in virus-induced cytopathic effect after 5 days by MTT assay; type: functional, organism-based; details: Human immunodeficiency virus 1, 3B, MT4, 120 h

## Cc1cc(C#N)cc(C)c1Oc1nc(NC2CN(Cc3ccc(S(N)(=O)=O)cc3)C2)nc2ccsc12
[1]
  selectivity ratio: 53
[2]
  EC50: 4.53 nM
TZM
  CC50: > 240 nM

## Cc1cc(C#N)cc(C)c1Oc1nc(NC2CCN(Cc3ccc(S(N)(=O)=O)cc3)CC2)nc2c1CSC2
MT4
  CC50: 26600 nM
[3]
  selectivity ratio: 36
[4]
  EC50: ≥ 26700 nM
[5]
  IC50: 410 nM
[6]
  EC50: 734 nM
[7]
  selectivity ratio: 715
[8]
  EC50: 37.2 nM

## Cc1cc(C#N)cc(C)c1Oc1nc(N[C@@H]2CCN(Cc3cccc(C(N)=O)c3)C2)nc2ccsc12
[1]
  selectivity ratio: 6
[2]
  EC50: 41.3 nM

## Cc1cc(C#N)cc(C)c1Oc1nc(NC2CCCN(Cc3cccc(C(N)=O)c3)CC2)nc2ccsc12 (centres undefined)
[1]
  selectivity ratio: 23
[2]
  EC50: 10.3 nM
TZM
  CC50: > 237 nM

## Cc1cc(C#N)cc(C)c1Oc1nc(N[C@@H]2CCN(Cc3ccncc3)C2)nc2ccsc12
[1]
  selectivity ratio: 17
[2]
  EC50: 16 nM
TZM
  CC50: > 273 nM

## Cc1cc(C#N)cc(C)c1Oc1nc(NC2CCN(Cc3ccc(C(N)=O)cc3)CC2)nc2c1CCC2
[4]
  EC50: 139000 nM
[5]
  IC50: 73 nM
[6]
  EC50: 173 nM
[8]
  EC50: 6.1 nM

## Cc1cc(C#N)cc(C)c1Oc1nc(NC2CC3CCC(C2)N3Cc2ccc(C(N)=O)cc2)nc2ccsc12 (centres undefined)
[1]
  selectivity ratio: 1
[2]
  EC50: > 232 nM
TZM
  CC50: > 232 nM

## Cc1cc(C#N)cc(C)c1Oc1nc(NC2CCN(Cc3ccc(C(N)=O)cc3)CC2)nc2c1SCCC2
MT4
  CC50: ≥ 44300 nM
[4]
  EC50: > 44300 nM
[6]
  EC50: 93 nM
[8]
  EC50: 3 nM

## Cc1cc(C#N)cc(C)c1Oc1nc(NC2CCN(Cc3ccc([N+](=O)[O-])cc3)CC2)nc2c1COC2
[4]
  EC50: > 11100 nM
[5]
  IC50: 92 nM
[6]
  EC50: 511 nM
[8]
  EC50: 7.4 nM

## Cc1cc(C#N)cc(C)c1Oc1nc(N[C@H]2CCN(Cc3ccncc3)C2)nc2ccsc12
[1]
  selectivity ratio: 16
[2]
  EC50: 16.7 nM

## Cc1cc(C#N)cc(C)c1Oc1nc(NC2CCN(Cc3ccc(N)cc3)CC2)nc2c1CSC2
MT4
  CC50: > 257000 nM
[4]
  EC50: 108000 nM
[5]
  IC50: 115 nM
[6]
  EC50: 704 nM
[8]
  EC50: 8.4 nM

## Cc1cc(C#N)cc(C)c1Oc1nc(NC2CCN(Cc3ccc([N+](=O)[O-])cc3)CC2)nc2c1SCCC2
MT4
  CC50: 4000 nM
[3]
  selectivity ratio: 6.6
[4]
  EC50: > 4000 nM
[6]
  EC50: 604 nM
[7]
  selectivity ratio: 465
[8]
  EC50: 8.6 nM

## Cc1cc(C#N)cc(C)c1Oc1nc(N[C@@H]2CCN(Cc3ccc(C(N)=O)cc3)C2)nc2ccsc12
[1]
  selectivity ratio: 24
[2]
  EC50: 10.4 nM

## Cc1cc(C#N)cc(C)c1Oc1nc(NC2CN(Cc3ccncc3)C2)nc2ccsc12
[1]
  selectivity ratio: 128
[2]
  EC50: 2.21 nM
TZM
  CC50: > 282 nM

## Cc1cc(C#N)cc(C)c1Oc1nc(NC2CCN(Cc3cccc(C(N)=O)c3)CC2)nc2c1SCC2
[4]
  EC50: > 223000 nM
[5]
  IC50: 94 nM
[6]
  EC50: 629 nM
[8]
  EC50: 27.7 nM

## Cc1cc(C#N)cc(C)c1Oc1nc(NC2CC3CCC(C2)N3Cc2cccc(C(N)=O)c2)nc2ccsc12 (centres undefined)
[1]
  selectivity ratio: 1
[2]
  EC50: > 232 nM
TZM
  CC50: > 232 nM

## Cc1cc(C#N)cc(C)c1Oc1nc(NC2CN(Cc3cccc(C(N)=O)c3)C2)nc2ccsc12
[1]
  selectivity ratio: 29
[2]
  EC50: 8.95 nM
TZM
  CC50: > 257 nM

## Cc1cc(C#N)cc(C)c1Oc1nc(NC2CC3CCC(C2)N3Cc2ccc(S(C)(=O)=O)cc2)nc2ccsc12 (centres undefined)
[1]
  selectivity ratio: 1
[2]
  EC50: > 217 nM
TZM
  CC50: > 217 nM

## Cc1cc(C#N)cc(C)c1Oc1nc(N[C@H]2CCN(Cc3cccc(C(N)=O)c3)C2)nc2ccsc12
[1]
  selectivity ratio: 1
[2]
  EC50: > 250 nM
TZM
  CC50: > 250 nM

## Cc1cc(C#N)cc(C)c1Oc1nc(N[C@@H]2CCN(Cc3ccc(S(C)(=O)=O)cc3)C2)nc2ccsc12
[1]
  selectivity ratio: 16
[2]
  EC50: 13.9 nM
